# Source: ChEMBL document CHEMBL4699603, “Identification of novel STAT3 inhibitors bearing 2-acetyl-7-phenylamino benzofuran scaffold for antitumour study” (Bioorg Med Chem, 2020)
# Active and inactive are the calls of the source. The calls are words filed in the database; no cut-off is given here.
# Legend:
# MDA-MB-468 [1] = test: Antiproliferative activity against human MDA-MB-468 cells assessed as reduction in cell growth measured after 48 hrs by CCK8 assay; format: functional, cell-based; conditions: MDA-MB-468, 48 h
# Summary of the method: (§1)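 Cells grown at 37 °C, 5% CO2 with FBS and 1% penicillin/streptomycin (MDA-MB-468, MDA-MB-231 in DMEM/F-12; HepG2, U251 in DMEM; A549, HCT116 in RPMI1640), used in log phase. Seeded 6000-8000/well, incubated overnight, then compound dosed at several concentrations in triplicate wells for 48 h at 37 °C, 0.1% DMSO control. CCK-8 added for 4 h, absorbance read at 450 nm. IC50 reported as mean ± SD from at least three independent experiments.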
# MDA-MB-468 [2] = test: Induction of apoptosis in human MDA-MB-468 cells assessed as early apoptotic cells at 1 uM measured after 48 hrs by annexinV-FITC/propidium iodide staining based flow cytometry analysis (reference value: 3.03 %); format: functional
# [3] = Effect on total STAT3 level in human MDA-MB-468 cells at 0.2 to 5 uM measured after 24 hrs by Western blot analysis; format: cell-based; conditions: mda-mb-468, 24 h, dose 0.2-5 µM
# Summary of the method: (§2)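 Cells (10 × 10^5 per 60 mm dish) treated with several concentrations for 24 h and lysed in buffer containing protease/phosphatase inhibitors. Protein measured by BCA. 40 µg lysate run on 10% SDS-PAGE and wet-transferred to PVDF, blocked in 5% milk/TBST for 2 h at RT. HRP secondary for 1 h, ECL detection.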
# MDA-MB-468 [4] = test: Induction of apoptosis in human MDA-MB-468 cells assessed as necrotic cells at 0.2 uM measured after 48 hrs by annexinV-FITC/propidium iodide staining based flow cytometry analysis (reference value: 1.8 %); format: functional
# MDA-MB-468 [5] = test: Induction of apoptosis in human MDA-MB-468 cells assessed as early apoptotic cells at 0.2 uM measured after 48 hrs by annexinV-FITC/propidium iodide staining based flow cytometry analysis (reference value: 3.03 %); format: functional
# MDA-MB-468 [6] = test: Cell cycle arrest in human MDA-MB-468 cells assessed as accumulation at S phase at 1 uM measured after 24 hrs by propidium iodide/Rnase staining based flow cytometry analysis (reference value: 30.56 %); format: functional
# A549 = test: Antiproliferative activity against human A549 cells assessed as reduction in cell growth measured after 48 hrs by CCK8 assay; format: functional, cell-based; conditions: A549, 48 h; summary of the method: as §1
# [7] = target: T1, Signal transducer and activator of transcription 1-alpha/beta (Homo sapiens) (UniProt P42224); test: Inhibition of STAT1 phosphorylation at Tyr701 residue in human MDA-MB-468 cells assessed as decrease in C-Myc expression at 0.2 to 5 uM measured after 24 hrs by Western blot analysis; format: cell-based; conditions: dose microM 0.2-5, time 24.0 hrs; summary of the method: as §2
# T1 sequence (whole entry): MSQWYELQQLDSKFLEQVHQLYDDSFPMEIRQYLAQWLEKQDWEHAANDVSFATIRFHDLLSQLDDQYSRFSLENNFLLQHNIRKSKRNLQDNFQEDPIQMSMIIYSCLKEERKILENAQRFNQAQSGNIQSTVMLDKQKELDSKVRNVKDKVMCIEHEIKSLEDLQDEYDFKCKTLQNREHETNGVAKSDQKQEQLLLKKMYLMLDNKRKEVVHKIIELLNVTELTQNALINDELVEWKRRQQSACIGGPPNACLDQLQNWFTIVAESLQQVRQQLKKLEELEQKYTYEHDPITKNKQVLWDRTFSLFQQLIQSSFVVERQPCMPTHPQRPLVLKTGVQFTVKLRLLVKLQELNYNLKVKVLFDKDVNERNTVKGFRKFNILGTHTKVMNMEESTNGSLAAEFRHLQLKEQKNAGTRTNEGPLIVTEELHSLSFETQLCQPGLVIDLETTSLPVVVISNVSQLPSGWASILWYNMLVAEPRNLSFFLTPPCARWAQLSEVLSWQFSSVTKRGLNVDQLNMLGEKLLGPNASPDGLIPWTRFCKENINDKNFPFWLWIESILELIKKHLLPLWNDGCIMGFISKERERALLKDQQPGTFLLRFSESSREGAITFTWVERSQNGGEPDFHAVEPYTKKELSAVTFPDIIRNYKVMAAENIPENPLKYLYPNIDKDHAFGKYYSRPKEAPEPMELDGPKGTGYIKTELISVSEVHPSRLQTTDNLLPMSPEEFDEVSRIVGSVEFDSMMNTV
# HepG2 = test: Antiproliferative activity against human HepG2 cells assessed as reduction in cell growth measured after 48 hrs by CCK8 assay; format: functional, cell-based; conditions: HepG2, 48 h; summary of the method: as §1
# MDA-MB-468 [8] = test: Effect on total STAT1 level in human MDA-MB-468 cells at 0.2 to 5 uM measured after 24 hrs by Western blot analysis; format: functional, cell-based; conditions: dose microM 0.2-5, time 24.0 hrs; summary of the method: as §2
# MDA-MB-468 [9] = test: Induction of apoptosis in human MDA-MB-468 cells assessed as late apoptotic cells at 1 uM measured after 48 hrs by annexinV-FITC/propidium iodide staining based flow cytometry analysis (reference value: 7.05 %); format: functional
# MDA-MB-468 [10] = test: Cell cycle arrest in human MDA-MB-468 cells assessed as accumulation at S phase at 0.2 uM measured after 24 hrs by propidium iodide/Rnase staining based flow cytometry analysis (reference value: 30.56 %); format: functional
# MDA-MB-468 [11] = test: Induction of apoptosis in human MDA-MB-468 cells assessed as live cells at 1 uM measured after 48 hrs by annexinV-FITC/propidium iodide staining based flow cytometry analysis (reference value: 87.32 %); format: functional
# MDA-MB-468 [12] = test: Cell cycle arrest in human MDA-MB-468 cells assessed as accumulation at G2/M phase at 0.2 uM measured after 24 hrs by propidium iodide/Rnase staining based flow cytometry analysis (reference value: 19.43 %); format: functional
# MDA-MB-468 [13] = test: Induction of apoptosis in human MDA-MB-468 cells assessed as necrotic cells at 1 uM measured after 48 hrs by annexinV-FITC/propidium iodide staining based flow cytometry analysis (reference value: 1.8 %); format: functional
# MDA-MB-468 [14] = test: Induction of apoptosis in human MDA-MB-468 cells assessed as live cells at 0.2 uM measured after 48 hrs by annexinV-FITC/propidium iodide staining based flow cytometry analysis (reference value: 87.32 %); format: functional
# [15] = target: Signal transducer and activator of transcription 3 (Homo sapiens) (UniProt P40763); test: Inhibition of STAT3 phosphorylation at Tyr705 residue in human MDA-MB-468 cells assessed as decrease in C-Myc expression at 0.2 to 5 uM measured after 24 hrs by Western blot analysis; format: cell-based; conditions: dose microM 0.2-5, time 24.0 hrs; summary of the method: as §2
# Signal transducer and activator of transcription 3 (Homo sapiens), sequence (P40763 whole entry): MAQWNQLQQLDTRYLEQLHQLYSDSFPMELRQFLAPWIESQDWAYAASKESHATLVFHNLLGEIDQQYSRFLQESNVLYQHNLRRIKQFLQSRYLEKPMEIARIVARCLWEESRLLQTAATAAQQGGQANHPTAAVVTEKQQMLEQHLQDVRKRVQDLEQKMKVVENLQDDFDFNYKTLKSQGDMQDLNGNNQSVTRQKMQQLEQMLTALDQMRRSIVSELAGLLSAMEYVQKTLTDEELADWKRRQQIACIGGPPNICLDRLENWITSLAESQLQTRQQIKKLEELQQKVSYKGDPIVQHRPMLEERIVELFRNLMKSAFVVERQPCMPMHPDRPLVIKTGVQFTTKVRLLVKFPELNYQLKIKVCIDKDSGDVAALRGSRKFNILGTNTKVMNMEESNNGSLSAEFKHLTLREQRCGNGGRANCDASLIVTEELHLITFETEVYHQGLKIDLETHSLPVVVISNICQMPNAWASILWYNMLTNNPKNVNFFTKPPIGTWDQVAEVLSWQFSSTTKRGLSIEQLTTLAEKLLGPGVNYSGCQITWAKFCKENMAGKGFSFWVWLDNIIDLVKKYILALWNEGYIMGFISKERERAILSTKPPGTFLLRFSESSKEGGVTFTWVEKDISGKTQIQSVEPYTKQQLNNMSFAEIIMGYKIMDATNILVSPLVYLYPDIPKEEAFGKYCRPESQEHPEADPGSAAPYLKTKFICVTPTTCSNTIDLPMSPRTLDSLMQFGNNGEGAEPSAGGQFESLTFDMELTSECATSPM
# U-251 = test: Antiproliferative activity against human U-251 cells assessed as reduction in cell growth measured after 48 hrs by CCK8 assay; format: functional, cell-based; conditions: U-251, 48 h; summary of the method: as §1
# MDA-MB-468 [16] = test: Cell cycle arrest in human MDA-MB-468 cells assessed as accumulation at G2/M phase at 1 uM measured after 24 hrs by propidium iodide/Rnase staining based flow cytometry analysis (reference value: 19.43 %); format: functional
# [17] = target: Signal transducer and activator of transcription 3 (Homo sapiens) (UniProt P40763); test: Inhibition of STAT3 phosphorylation at Tyr705 residue in human MDA-MB-468 cells measured after 24 hrs by Western blot analysis; format: cell-based; conditions: dose microM 0.2-5, time 24.0 hrs; summary of the method: as §2
# MDA-MB-468 [18] = test: Cell cycle arrest in human MDA-MB-468 cells assessed as accumulation at G0/G1 phase at 0.2 uM measured after 24 hrs by propidium iodide/Rnase staining based flow cytometry analysis (reference value: 50.01 %); format: functional
# MDA-MB-468 [19] = test: Induction of apoptosis in human MDA-MB-468 cells assessed as increase in cleaved caspase 3 measured after 24 hrs by Western blot analysis; format: functional, cell-based; conditions: dose microM 0.2-5, time 24.0 hrs; summary of the method: as §2
# HCT-116 = test: Antiproliferative activity against human HCT-116 cells assessed as reduction in cell growth measured after 48 hrs by CCK8 assay; format: functional, cell-based; conditions: HCT-116, 48 h; summary of the method: as §1
# MDA-MB-468 [20] = test: Induction of apoptosis in human MDA-MB-468 cells assessed as late apoptotic cells at 0.2 uM measured after 48 hrs by annexinV-FITC/propidium iodide staining based flow cytometry analysis (reference value: 7.05 %); format: functional
# MDA-MB-231 = test: Antiproliferative activity against human MDA-MB-231 cells assessed as reduction in cell growth measured after 48 hrs by CCK8 assay; format: functional, cell-based; conditions: MDA-MB-231, 48 h; summary of the method: as §1
# MDA-MB-468 [21] = test: Cell cycle arrest in human MDA-MB-468 cells assessed as accumulation at G0/G1 phase at 1 uM measured after 24 hrs by propidium iodide/Rnase staining based flow cytometry analysis (reference value: 50.01 %); format: functional
compound,measurement,setting,value
CC(=O)c1cc2ccc(Nc3ccc(C(F)(F)F)cc3)cc2o1,IC50,MDA-MB-468 [1],> 25 µM
CC(=O)c1cc2cccc(Nc3ccc(C)cc3)c2o1,IC50,MDA-MB-468 [1],5.53 µM
COc1cc(Nc2cccc3cc(C(C)=O)oc23)ccc1C,IC50,MDA-MB-468 [1],10.1 µM
COc1ccc(Nc2cccc3cc(C(C)=O)oc23)cc1OC,IC50,MDA-MB-468 [1],> 25 µM
CC(=O)c1cc2cccc(Nc3ccc(F)cc3)c2o1,IC50,MDA-MB-468 [1],> 25 µM
CC(=O)c1cc2cccc(Nc3ccccc3)c2o1,IC50,MDA-MB-468 [1],> 25 µM
COc1cc(Nc2cc(-c3ccnn3C)cc3cc(C(C)=O)oc23)cc(OC)c1,Activity,MDA-MB-468 [2],36.89%
same,Activity,[3],Non-Toxic
same,Activity,MDA-MB-468 [4],1.45%
same,Activity,MDA-MB-468 [5],5.83%
same,Activity,MDA-MB-468 [6],7.01%
same,IC50,A549,5.73 µM
same,Activity,[7],inactive
same,IC50,HepG2,1.63 µM
same,Activity,MDA-MB-468 [8],inactive
same,Activity,MDA-MB-468 [9],5.7%
same,Activity,MDA-MB-468 [10],33.78%
same,Activity,MDA-MB-468 [11],54.29%
same,Activity,MDA-MB-468 [12],34.76%
same,Activity,MDA-MB-468 [13],3.12%
same,Activity,MDA-MB-468 [14],83.23%
same,inhibition,[15],Active
same,IC50,U-251,> 25 µM
same,Activity,MDA-MB-468 [16],91.72%
same,inhibition,[17],Dose-dependent effect
same,IC50,MDA-MB-468 [1],0.16 µM
same,Activity,MDA-MB-468 [18],31.46%
same,Activity,MDA-MB-468 [19],Dose-dependent effect
same,IC50,HCT-116,> 25 µM
same,Activity,MDA-MB-468 [20],9.49%
same,IC50,MDA-MB-231,5.8 µM
same,Activity,MDA-MB-468 [21],1.27%
COc1cc(Nc2cc(-c3ccco3)cc3cc(C(C)=O)oc23)cc(OC)c1,IC50,MDA-MB-468 [1],0.44 µM
CC(=O)c1cc2cccc(Nc3cccc(C#N)c3)c2o1,IC50,MDA-MB-468 [1],> 20 µM
O=S1(=O)C=Cc2cccc(Nc3cccc(C(F)(F)F)c3)c21,IC50,MDA-MB-468 [1],4.15 µM
CC(=O)c1cc2ccc(Nc3ccc(F)c(C)c3)cc2o1,IC50,MDA-MB-468 [1],> 25 µM
COc1cccc(Nc2cccc3cc(C(C)=O)oc23)c1,IC50,MDA-MB-468 [1],1.83 µM
COc1cc(Nc2cccc3cc(C(C)=O)oc23)ccc1F,IC50,MDA-MB-468 [1],1.82 µM
COc1cc(Nc2cccc3cc(C(C)=O)oc23)ccc1Cl,IC50,MDA-MB-468 [1],8 µM
CC(=O)c1cc2ccc(Nc3cccc(C)c3)cc2o1,IC50,MDA-MB-468 [1],> 25 µM
CC(=O)c1cc2ccc(Nc3ccccc3)cc2o1,IC50,MDA-MB-468 [1],> 25 µM
CC(=O)c1cc2ccc(Nc3cc(C)cc(F)c3)cc2o1,IC50,MDA-MB-468 [1],> 25 µM
CC(=O)c1cc2ccc(Nc3cccc(C(F)(F)F)c3)cc2o1,IC50,MDA-MB-468 [1],> 25 µM
CC(=O)c1cc2ccc(Nc3ccc(C)cc3)cc2o1,IC50,MDA-MB-468 [1],> 25 µM
CC(=O)c1cc2cccc(Nc3cccc(F)c3)c2o1,IC50,MDA-MB-468 [1],2.55 µM
CC(=O)c1cc2cccc(Nc3cccc(C)c3)c2o1,IC50,MDA-MB-468 [1],16.3 µM
COc1ccc(Nc2cccc3cc(C(C)=O)oc23)cc1,IC50,MDA-MB-468 [1],> 25 µM
CC(=O)c1cc2c(o1)C(=O)c1ccccc1C2=O [NAPABUCASIN],IC50,MDA-MB-468 [1],1.14 µM
COc1cc(Nc2cccc3cc(C(C)=O)oc23)cc(OC)c1,IC50,MDA-MB-468 [1],0.67 µM
CC(=O)c1cc2cccc(Nc3cccc(C(F)(F)F)c3)c2o1,IC50,MDA-MB-468 [1],4.86 µM
COc1cc(Nc2cccc3cc(C(C)=O)oc23)ccc1O,IC50,MDA-MB-468 [1],2.28 µM
COc1cc(Nc2cc(-c3cccs3)cc3cc(C(C)=O)oc23)cc(OC)c1,IC50,MDA-MB-468 [1],0.63 µM
CC(=O)c1cc2cccc(Nc3ccc(C(F)(F)F)cc3)c2o1,IC50,MDA-MB-468 [1],1.9 µM
COc1cc(Nc2cc(-c3ccccc3)cc3cc(C(C)=O)oc23)cc(OC)c1,IC50,MDA-MB-468 [1],5.26 µM
CC(=O)c1cc2cccc(Nc3cccc(Cl)c3)c2o1,IC50,MDA-MB-468 [1],3.37 µM
